The values that follow come from ChEMBL document CHEMBL5653631, “A Potent and Selective ULK1 Inhibitor Suppresses Autophagy and Sensitizes Cancer Cells to Nutrient Stress” (iScience, 2018).

For test [1], the target named is Leucine-rich repeat serine/threonine-protein kinase 2 (Homo sapiens) (UniProt Q5S007). Nature of the test: Inhibition of human recombinant LRRK2 at 40 nM in presence of ATP by radiometric assay relative to control.
Test [2] addresses Serine-protein kinase ATM (Homo sapiens) (UniProt Q13315). The experiment in a line: Inhibition of human recombinant ATM at 500 nM related to control ULK1. A digest of the protocol:
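Panel of 327 recombinant human kinases, each assayed in vitro by radiometric activity assay in duplicate at a single inhibitor concentration per compound, chosen with reference to its ULK1 inhibition. Activity remaining was expressed as percent of vehicle control, and percent inhibition was calculated as 100 minus percent activity remaining.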

Test [3] addresses Maternal embryonic leucine zipper kinase (Homo sapiens) (UniProt Q14680). The experiment in a line: Inhibition of human recombinant MELK at 500 nM related to control ULK1.
For test [4], the target named is T1, Mitogen-activated protein kinase kinase kinase 5 (Homo sapiens) (UniProt Q99683).
T1 sequence (whole entry): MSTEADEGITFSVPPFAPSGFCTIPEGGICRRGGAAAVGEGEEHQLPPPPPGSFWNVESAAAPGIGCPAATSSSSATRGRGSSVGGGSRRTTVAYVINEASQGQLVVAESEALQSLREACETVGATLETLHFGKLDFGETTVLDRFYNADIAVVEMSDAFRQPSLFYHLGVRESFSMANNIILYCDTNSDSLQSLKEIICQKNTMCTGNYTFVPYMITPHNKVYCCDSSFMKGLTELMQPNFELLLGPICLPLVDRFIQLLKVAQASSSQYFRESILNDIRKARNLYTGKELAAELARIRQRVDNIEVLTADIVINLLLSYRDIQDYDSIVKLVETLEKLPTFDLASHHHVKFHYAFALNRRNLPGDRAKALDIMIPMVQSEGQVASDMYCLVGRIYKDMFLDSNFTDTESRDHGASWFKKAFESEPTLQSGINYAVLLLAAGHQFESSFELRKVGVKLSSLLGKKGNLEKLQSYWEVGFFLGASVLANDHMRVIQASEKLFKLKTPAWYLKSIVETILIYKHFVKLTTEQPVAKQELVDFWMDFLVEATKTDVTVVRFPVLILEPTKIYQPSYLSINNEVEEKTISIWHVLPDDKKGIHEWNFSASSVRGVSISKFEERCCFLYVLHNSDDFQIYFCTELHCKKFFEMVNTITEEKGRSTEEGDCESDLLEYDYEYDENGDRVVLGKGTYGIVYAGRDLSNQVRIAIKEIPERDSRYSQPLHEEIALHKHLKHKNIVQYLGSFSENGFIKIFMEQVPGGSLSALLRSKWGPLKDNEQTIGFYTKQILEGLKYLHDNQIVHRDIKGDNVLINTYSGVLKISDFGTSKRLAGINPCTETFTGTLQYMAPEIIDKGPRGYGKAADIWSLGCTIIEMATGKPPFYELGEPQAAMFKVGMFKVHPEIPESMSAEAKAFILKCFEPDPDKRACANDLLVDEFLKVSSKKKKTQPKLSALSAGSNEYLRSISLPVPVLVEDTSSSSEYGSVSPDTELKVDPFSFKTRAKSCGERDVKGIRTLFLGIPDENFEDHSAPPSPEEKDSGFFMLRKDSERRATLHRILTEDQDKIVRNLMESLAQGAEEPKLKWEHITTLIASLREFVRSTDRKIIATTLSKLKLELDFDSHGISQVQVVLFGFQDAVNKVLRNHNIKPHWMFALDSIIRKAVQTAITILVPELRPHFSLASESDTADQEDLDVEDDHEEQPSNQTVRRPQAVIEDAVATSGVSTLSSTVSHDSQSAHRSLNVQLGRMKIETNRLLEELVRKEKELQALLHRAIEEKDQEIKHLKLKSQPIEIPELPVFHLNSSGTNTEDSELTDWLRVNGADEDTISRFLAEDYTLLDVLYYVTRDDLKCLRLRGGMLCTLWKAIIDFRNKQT
The experiment in a line: Inhibition of human recombinant MAP3K5 at 500 nM related to control ULK1.

Test [5] concerns the target T2, Serine/threonine-protein kinase TAO1 (Homo sapiens) (UniProt Q7L7X3).
T2 sequence (whole entry): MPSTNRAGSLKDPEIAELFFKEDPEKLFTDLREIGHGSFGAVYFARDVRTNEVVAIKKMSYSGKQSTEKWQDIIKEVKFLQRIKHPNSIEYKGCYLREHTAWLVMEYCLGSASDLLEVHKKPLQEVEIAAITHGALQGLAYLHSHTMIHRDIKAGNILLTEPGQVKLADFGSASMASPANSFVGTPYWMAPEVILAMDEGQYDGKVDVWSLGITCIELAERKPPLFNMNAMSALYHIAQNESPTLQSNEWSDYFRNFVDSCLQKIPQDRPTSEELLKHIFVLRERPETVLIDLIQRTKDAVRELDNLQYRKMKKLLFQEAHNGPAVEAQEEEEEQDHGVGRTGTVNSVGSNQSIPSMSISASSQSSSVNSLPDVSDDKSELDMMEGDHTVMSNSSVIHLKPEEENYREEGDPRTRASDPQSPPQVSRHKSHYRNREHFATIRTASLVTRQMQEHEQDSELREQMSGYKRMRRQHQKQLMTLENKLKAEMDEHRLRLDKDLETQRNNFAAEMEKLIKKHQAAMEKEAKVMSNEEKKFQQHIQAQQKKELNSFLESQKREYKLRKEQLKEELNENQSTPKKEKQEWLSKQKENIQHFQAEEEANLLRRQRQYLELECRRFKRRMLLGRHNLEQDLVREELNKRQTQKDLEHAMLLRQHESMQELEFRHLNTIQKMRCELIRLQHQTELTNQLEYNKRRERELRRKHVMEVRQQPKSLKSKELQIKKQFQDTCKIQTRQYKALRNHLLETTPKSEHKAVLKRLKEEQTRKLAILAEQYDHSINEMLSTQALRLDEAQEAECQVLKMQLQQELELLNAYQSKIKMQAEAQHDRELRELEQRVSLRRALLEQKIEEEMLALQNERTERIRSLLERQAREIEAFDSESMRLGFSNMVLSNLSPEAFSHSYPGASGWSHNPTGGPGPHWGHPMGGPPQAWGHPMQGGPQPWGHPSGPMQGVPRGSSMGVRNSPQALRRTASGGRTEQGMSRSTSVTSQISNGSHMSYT
Nature of the test: Inhibition of human recombinant TAO1 at 15 nM in presence of ATP by radiometric assay relative to control.

Leucine-rich repeat serine/threonine-protein kinase 2 (Homo sapiens), sequence (Q5S007 whole entry): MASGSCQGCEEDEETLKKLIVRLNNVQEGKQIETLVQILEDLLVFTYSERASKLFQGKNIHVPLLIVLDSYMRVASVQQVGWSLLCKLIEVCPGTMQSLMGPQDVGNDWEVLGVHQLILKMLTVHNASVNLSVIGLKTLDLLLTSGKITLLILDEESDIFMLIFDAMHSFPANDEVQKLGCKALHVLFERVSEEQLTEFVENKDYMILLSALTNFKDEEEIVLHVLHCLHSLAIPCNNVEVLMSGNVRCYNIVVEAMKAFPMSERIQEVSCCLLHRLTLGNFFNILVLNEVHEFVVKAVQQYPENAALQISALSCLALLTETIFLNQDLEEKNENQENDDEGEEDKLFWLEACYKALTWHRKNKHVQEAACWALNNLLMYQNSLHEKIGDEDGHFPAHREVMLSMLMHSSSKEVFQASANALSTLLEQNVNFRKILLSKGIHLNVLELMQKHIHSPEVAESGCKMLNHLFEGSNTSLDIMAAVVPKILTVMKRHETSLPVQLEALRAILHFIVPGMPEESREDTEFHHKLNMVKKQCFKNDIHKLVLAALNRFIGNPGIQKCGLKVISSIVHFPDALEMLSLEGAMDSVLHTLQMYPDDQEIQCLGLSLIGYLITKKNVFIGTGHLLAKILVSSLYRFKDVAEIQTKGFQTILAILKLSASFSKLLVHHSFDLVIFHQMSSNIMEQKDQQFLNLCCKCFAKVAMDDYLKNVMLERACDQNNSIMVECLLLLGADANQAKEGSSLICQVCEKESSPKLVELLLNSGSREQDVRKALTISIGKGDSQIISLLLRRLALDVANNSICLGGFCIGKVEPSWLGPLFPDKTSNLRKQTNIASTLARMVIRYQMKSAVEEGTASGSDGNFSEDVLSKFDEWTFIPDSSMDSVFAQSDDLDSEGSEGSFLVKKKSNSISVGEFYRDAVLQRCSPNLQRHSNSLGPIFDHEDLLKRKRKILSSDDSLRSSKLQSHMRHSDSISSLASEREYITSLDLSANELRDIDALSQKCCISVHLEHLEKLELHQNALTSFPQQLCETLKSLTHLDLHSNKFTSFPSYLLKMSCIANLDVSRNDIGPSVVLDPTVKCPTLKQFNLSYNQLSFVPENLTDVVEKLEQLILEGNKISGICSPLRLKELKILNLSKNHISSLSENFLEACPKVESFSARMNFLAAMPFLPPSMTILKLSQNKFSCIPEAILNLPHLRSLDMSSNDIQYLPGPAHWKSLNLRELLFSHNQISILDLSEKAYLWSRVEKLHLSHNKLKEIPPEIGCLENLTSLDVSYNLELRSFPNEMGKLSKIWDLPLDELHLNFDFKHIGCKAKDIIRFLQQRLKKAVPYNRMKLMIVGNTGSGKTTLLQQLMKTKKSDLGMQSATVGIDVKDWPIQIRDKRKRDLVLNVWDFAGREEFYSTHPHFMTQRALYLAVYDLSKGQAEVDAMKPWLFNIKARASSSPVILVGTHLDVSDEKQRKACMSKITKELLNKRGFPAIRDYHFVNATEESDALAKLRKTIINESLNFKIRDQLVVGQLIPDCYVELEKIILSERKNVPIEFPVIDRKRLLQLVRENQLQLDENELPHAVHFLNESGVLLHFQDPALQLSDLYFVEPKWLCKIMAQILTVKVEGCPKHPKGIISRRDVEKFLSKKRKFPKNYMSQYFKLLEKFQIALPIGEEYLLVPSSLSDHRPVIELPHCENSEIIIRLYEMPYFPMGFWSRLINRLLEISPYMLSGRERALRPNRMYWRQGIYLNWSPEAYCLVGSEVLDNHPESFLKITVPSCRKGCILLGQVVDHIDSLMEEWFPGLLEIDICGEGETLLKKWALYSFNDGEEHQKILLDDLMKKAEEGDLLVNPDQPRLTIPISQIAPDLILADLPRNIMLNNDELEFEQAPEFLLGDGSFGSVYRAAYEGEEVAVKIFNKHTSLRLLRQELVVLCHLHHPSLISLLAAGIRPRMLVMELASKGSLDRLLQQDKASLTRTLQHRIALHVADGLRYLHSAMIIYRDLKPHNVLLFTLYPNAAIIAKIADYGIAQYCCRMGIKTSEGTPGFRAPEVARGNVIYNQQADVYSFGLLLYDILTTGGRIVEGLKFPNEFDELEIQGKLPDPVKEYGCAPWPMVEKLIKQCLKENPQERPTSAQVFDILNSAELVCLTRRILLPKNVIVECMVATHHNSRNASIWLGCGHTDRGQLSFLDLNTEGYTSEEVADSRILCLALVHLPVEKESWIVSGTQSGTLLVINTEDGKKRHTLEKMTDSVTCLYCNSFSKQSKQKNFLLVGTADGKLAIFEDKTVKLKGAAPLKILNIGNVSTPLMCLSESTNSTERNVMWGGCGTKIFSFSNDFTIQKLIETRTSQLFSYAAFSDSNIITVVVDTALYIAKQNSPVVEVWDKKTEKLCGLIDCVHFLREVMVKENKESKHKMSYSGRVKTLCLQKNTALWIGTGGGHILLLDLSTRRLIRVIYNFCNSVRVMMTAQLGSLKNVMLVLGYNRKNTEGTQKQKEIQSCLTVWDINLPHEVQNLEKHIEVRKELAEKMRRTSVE
Maternal embryonic leucine zipper kinase (Homo sapiens), sequence (Q14680 whole entry, looked up): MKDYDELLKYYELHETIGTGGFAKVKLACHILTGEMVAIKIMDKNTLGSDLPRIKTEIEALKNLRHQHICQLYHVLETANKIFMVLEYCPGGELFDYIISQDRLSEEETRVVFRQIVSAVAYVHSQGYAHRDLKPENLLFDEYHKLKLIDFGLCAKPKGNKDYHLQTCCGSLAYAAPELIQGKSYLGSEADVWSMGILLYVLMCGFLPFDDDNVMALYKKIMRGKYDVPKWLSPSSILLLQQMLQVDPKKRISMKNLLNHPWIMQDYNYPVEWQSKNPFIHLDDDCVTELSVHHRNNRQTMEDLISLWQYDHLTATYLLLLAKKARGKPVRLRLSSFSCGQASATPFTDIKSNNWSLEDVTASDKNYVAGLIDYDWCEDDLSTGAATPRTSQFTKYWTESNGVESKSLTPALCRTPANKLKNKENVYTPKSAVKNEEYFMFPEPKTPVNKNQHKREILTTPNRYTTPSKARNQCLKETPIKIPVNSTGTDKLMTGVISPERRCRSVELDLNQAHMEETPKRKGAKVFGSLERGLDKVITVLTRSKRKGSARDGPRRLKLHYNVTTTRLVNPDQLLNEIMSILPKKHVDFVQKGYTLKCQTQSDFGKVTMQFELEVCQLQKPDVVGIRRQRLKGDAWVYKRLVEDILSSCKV

On to `O=C(N[C@@H](C1CC1)C(F)(F)F)c1cc(-c2cnn3cc(-c4ccc(F)cc4)cnc23)cs1`, for which, in test [1], the inhibition was 3%.

With `CNC(=O)c1ccccc1Oc1nc(Nc2cc(OC)c(OC)c(OC)c2)ncc1Br`, the fold change (FC) in test [2] turned out to be 0.03; in test [3], 0; in test [4], 0.

Turning to `CC(C)[C@H](NC(=O)c1cc(-c2cnn3cc(-c4ccc(OCCN5CCCCC5)cc4)cnc23)cs1)C(F)(F)F`, in test [5], the inhibition came out at 0%.
